The list is not random: actives were taken first. Their share in the collection is about 1.9%.
Rin1 Abl inh: inhibitors of Rin1-Abl protein binding, primary screen, biochemical, TR-FRET; Tyrosine-protein kinase ABL1 (Homo sapiens) + Ras and Rab interactor 1 (Homo sapiens), …; inhibition, % at 7.35 µM; 360,000 compounds, 0.4% hits; in the data active = inhibition above about 5%, passing the limit was not always enough
Target sequence (P00519 whole entry, looked up): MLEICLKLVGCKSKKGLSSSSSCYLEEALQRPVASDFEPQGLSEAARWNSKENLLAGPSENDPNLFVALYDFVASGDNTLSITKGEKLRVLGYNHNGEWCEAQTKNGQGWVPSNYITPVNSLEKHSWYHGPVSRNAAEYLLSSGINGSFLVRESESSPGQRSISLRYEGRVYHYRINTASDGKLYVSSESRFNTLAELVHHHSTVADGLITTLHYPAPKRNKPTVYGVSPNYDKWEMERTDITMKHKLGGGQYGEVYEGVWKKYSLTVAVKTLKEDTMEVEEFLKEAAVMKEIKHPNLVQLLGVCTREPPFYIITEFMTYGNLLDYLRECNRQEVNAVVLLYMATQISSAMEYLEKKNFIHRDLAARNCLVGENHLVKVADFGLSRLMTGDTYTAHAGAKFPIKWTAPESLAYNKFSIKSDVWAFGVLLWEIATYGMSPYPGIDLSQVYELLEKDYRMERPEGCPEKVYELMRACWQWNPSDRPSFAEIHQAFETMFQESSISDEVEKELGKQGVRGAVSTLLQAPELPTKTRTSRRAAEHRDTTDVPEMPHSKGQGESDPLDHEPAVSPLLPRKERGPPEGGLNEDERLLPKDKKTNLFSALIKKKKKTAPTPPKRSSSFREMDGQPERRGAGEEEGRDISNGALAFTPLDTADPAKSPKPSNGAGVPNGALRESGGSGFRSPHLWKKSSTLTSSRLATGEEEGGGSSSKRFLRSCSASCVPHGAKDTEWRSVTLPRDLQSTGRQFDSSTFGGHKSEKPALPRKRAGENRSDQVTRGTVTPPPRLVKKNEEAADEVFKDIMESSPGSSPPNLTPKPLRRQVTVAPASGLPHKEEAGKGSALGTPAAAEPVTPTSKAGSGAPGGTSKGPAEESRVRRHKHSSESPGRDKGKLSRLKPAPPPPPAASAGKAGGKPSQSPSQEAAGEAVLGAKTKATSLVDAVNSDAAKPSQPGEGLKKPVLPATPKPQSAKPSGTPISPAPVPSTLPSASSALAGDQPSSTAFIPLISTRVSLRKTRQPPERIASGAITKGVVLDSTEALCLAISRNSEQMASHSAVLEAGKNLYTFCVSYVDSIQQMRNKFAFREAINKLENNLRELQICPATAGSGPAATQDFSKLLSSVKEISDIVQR
Target sequence (Q13671 whole entry, looked up): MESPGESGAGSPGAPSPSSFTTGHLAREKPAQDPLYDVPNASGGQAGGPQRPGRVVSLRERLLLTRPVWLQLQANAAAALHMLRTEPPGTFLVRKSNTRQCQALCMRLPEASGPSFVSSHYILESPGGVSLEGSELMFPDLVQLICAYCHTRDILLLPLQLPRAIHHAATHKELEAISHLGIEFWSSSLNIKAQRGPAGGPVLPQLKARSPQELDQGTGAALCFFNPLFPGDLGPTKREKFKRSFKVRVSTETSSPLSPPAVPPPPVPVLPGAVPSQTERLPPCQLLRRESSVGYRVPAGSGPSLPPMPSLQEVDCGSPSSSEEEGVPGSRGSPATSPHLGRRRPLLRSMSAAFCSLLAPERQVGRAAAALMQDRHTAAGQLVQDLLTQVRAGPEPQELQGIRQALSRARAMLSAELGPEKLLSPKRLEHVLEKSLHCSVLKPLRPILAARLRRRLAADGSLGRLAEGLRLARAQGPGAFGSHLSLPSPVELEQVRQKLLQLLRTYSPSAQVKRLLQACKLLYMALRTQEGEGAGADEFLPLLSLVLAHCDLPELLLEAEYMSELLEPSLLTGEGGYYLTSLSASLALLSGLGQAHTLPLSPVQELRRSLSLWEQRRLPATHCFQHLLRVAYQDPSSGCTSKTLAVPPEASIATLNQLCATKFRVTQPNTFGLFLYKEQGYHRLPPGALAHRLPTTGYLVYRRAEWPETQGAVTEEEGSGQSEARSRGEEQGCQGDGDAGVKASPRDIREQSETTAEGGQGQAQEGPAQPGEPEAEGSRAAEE
ABHD5 PLIN5 PPI: ABHD5-PLIN5 interaction inhibitors, primary screen, cell lysate, split luciferase complementation, luminescence | Split G. princeps luciferase complementation, 4 h | inhibition, % at 4 µM | 360,000 compounds, 0.78% hits;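 active = inhibition above the mean inhibition across every tested compound plus 3 SD, cut at about 22% in these data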;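 also: 0% = DMSO only wells and the 100% control is not disclosed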
Rpn11 block: Rpn11 (PSMD14) deubiquitinase inhibitors, primary screen, biochemical, fluorescence polarization, uHTS | AID 588493, 2011 | 26S proteasome non-ATPase regulatory subunit 14 (Homo sapiens), O00487 | human 26S proteasome, Ub4-pepOG fluorescence polarization; 20S core pre-blocked with epoxomicin | inhibition, % at 20 µM | 360,000 compounds, 0.59% hits;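 active = inhibition at 20 µM, scaled to each plate's controls, above about 33%, limit read from the data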
NadD inh: inhibitors of S. aureus NadD, primary screen, biochemical, colorimetric, uHTS; inhibition, % at 20 µM; 360,000 compounds, 0.78% hits; purified NadD enzyme, colorimetric absorbance read-out; AID 602399, 2012; in the data active = inhibition above about 26%
XiGFP reactiv: activators of inactive X chromosome reactivation, primary screen, imaging, XiGFP fibroblasts, GFP high-content imaging, set 2 | XiGFP mouse fibroblasts, % GFP-positive cells imaging, 3 d; cells co-treated with 5-aza-dC sensitizer; scaled so ellipticine positive control = 100% | activation, % at 7.58 µM | 360,000 compounds, 0.055% hits | AID 743238, 2013;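 active = mean normalized replicate activation at least 10% and every replicate at or above 10%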;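 also: 0% = median of on-plate neutral control wells and 100% = ellipticine 6 µM median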
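System: SV40-immortalized XiGFP fibroblast cells, line 68-5-11 / Incubation: 3-day compound exposure, then 15 min fixation at room temperature / Compound: single concentration per compound, delivered by pin transfer / Buffer or medium: DMEM plus 5-aza-dC sensitizer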
Rpn11 inh conf: Rpn11 (PSMD14) deubiquitinase inhibitors, confirmation, biochemical, fluorescence polarization, single concentration; 1,900 compounds, 29% hits; shares compounds with Rpn11 block; inhibition, % at 20 µM; purified human 26S proteasome, Ub4-pepOG fluorescence polarization; proteasome pretreated with epoxomicin; AID 602318, 2012
MMP-2 counter: MMP-2 enzyme inhibition, confirmation, counter-screen for RPN11 inhibitor project, biochemical, fluorescence, single concentration | inhibition, % at 20 µM | shares compounds with Rpn11 block | 1,900 compounds, 4% hits | recombinant MMP-2, FRET peptide cleavage fluorescence;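 also: human MMP-2 activated beforehand with APMA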
Thrombin FP: bovine thrombin protease inhibition, confirmation, counter-screen for Rpn11 inhibitor project, biochemical, fluorescence polarization, single concentration. shares compounds with Rpn11 block. bovine thrombin cleavage of Ub4-pepOG. inhibition, % at 20 µM. 1,900 compounds, 13% hits. AID 602333, 2012;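 active = mean inhibition at least 40% at 20 µM, or signal 3 deviations below plate average, so some actives read negative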;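 also: plate controls were thrombin with DMSO for no effect and buffer wells lacking thrombin for full effect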
An asterisk follows results filed as active. Rule as the data show it, unless noted: active = inhibition above about 40%; inactive = the rest.

How did COc1ccc2c3c([nH]c2c1)[C@@H](CO)N(C(=O)CN(C)C)CC31CN(CC2CCCC2)C1 do in these assays?
XiGFP reactiv: 0.1

What do the screens show for `Cc1ccc(NC(=O)CN2C(=O)N/C(=C\c3ccco3)C2=O)cc1`?
Rin1 Abl inh: 3.5; ABHD5 PLIN5 PPI: 1.5; Rpn11 block: 46.5*; NadD inh: 3.0; XiGFP reactiv: 0.0; Rpn11 inh conf: -9.1; MMP-2 counter: -6.9; Thrombin FP: -11.0

What do the screens show for `CCOC(=O)c1sc2nc3c(SCCC(=O)O)cc(C(=O)c4cc(OC)ccc4O)cn3c(=O)c2c1C`?
Rin1 Abl inh: -2.3; ABHD5 PLIN5 PPI: -0.5; Rpn11 block: 162.8*; NadD inh: 43.5*; XiGFP reactiv: 0.6; Rpn11 inh conf: 80.4*; MMP-2 counter: 30.9; Thrombin FP: 8.1

What do the screens show for `Cn1c(=O)oc2cc(S(=O)(=O)N3CCN(c4ccc(F)cc4)CC3)ccc21`?
Rin1 Abl inh: 2.5; ABHD5 PLIN5 PPI: 1.4; Rpn11 block: 44.0*; NadD inh: 5.1; Rpn11 inh conf: 13.7; MMP-2 counter: 6.3; Thrombin FP: -4.7

What do the screens show for `CC(C)NC(=O)Nc1ccc2c(c1)C(=O)N([C@@H](C)CO)C[C@@H](C)[C@@H](CN(C)C(=O)Nc1ccccc1)OCCCC[C@@H](C)O2`?
XiGFP reactiv: 0.0

How did Cc1ccc(OC(=O)N(C)C[C@@H]2OCc3cn(nn3)CCCC(=O)N([C@H](C)CO)C[C@@H]2C)cc1 do in these assays?
XiGFP reactiv: 0.0

How did CCCNC(=O)N1C[C@@H](C)[C@@H](OC)CN(C)C(=O)c2cc(NC(=O)C3CCC3)ccc2OC[C@@H]1C do in these assays?
XiGFP reactiv: 0.2

What do the screens show for `NC(=O)N/N=C/c1sc(N2CCCCC2)nc1-c1cccs1`?
Rin1 Abl inh: -4.0; ABHD5 PLIN5 PPI: -13.3; Rpn11 block: 55.7*; NadD inh: 2.4; XiGFP reactiv: 0.0; Rpn11 inh conf: 3.8; MMP-2 counter: -11.1; Thrombin FP: -1.2

What do the screens show for `CC1CCN(S(=O)(=O)c2ccc3c(c2)C(=NO)c2cc(S(=O)(=O)N4CCC(C)CC4)ccc2-3)CC1`?
Rin1 Abl inh: -1.7; ABHD5 PLIN5 PPI: -1.4; Rpn11 block: -2.0; NadD inh: 13.8

How did Cc1cccc(Nc2nn3c(=O)c4ccccc4nc3s2)c1 do in these assays?
Rin1 Abl inh: -3.2; ABHD5 PLIN5 PPI: -2.8; Rpn11 block: 125.5*; NadD inh: 0.0; Rpn11 inh conf: 46.3*; MMP-2 counter: 36.8; Thrombin FP: -18.8

What do the screens show for `Cc1cc(NC(=O)CSc2ccc(-c3nc4cc(C)c(C)cc4[nH]3)cn2)no1`?
Rin1 Abl inh: -18.7; ABHD5 PLIN5 PPI: 0.0; Rpn11 block: 10.4; NadD inh: 21.6

How did CCCC#Cc1ccc2c(c1)O[C@@H](CN(C)C(=O)C1CCCCC1)[C@H](C)CN([C@@H](C)CO)S2(=O)=O do in these assays?
XiGFP reactiv: -0.5

What do the screens show for `O=C(NCCCN1CCOCC1)c1cccc(NC(=O)c2ccccc2)c1`?
Rin1 Abl inh: 0.3; ABHD5 PLIN5 PPI: -4.8; Rpn11 block: 45.8*; NadD inh: -3.7; XiGFP reactiv: 0.0; Rpn11 inh conf: -2.7; MMP-2 counter: -17.6; Thrombin FP: -7.0

What do the screens show for `COc1ccc(-c2nnc(SCC(=O)NCc3cccs3)n2C(C)C)cc1`?
Rin1 Abl inh: -1.9; ABHD5 PLIN5 PPI: -6.3; Rpn11 block: 38.7*; NadD inh: -7.6; Rpn11 inh conf: 10.1; MMP-2 counter: -10.0; Thrombin FP: -1.3

How did CCOc1cc(/C=C2\SC(=S)N(NC(=O)c3cccnc3)C2=O)ccc1O do in these assays?
Rin1 Abl inh: -2.3; ABHD5 PLIN5 PPI: 2.0; Rpn11 block: 78.3*; NadD inh: -1.8; XiGFP reactiv: 0.0; Rpn11 inh conf: 83.3*; MMP-2 counter: -0.8; Thrombin FP: 62.0*

How did CN1C(=O)c2cc(NC(=O)Cc3ccccc3)ccc2OC[C@@H]2O[C@@H](CC(=O)O)CC[C@@H]21 do in these assays?
XiGFP reactiv: 0.3

What do the screens show for `O=C(C[C@H]1C[C@H]2c3cc(NC(=O)Nc4ccc(C(F)(F)F)cc4)ccc3O[C@H]2[C@H](CO)O1)NCc1ccc(Cl)cc1`?
XiGFP reactiv: -0.1

What do the screens show for `COC(=O)C[C@H]1CC[C@@H]2[C@H](COC[C@@H](O)CN2C(=O)Nc2cccc(F)c2)O1`?
XiGFP reactiv: 0.2

How did COc1ccc(Cn2nnnc2C(c2cccs2)N2CCN(c3ccc([N+](=O)[O-])cc3)CC2)cc1 (stereo not drawn) do in these assays?
Rin1 Abl inh: 4.3; ABHD5 PLIN5 PPI: 10.0; Rpn11 block: 88.6*; NadD inh: 10.0; Rpn11 inh conf: -12.9; MMP-2 counter: -26.8; Thrombin FP: 3.7

Results for COc1cc([N+](=O)[O-])cc(/C=N/NC(=O)c2ccc(NC(=O)c3ccc(C)cc3)cc2)c1O ?
Rin1 Abl inh: 3.6; ABHD5 PLIN5 PPI: -2.4; Rpn11 block: 41.5*; NadD inh: 82.4*; XiGFP reactiv: 0.0; Rpn11 inh conf: 26.3; MMP-2 counter: 14.0; Thrombin FP: 4.1

How did CS(=O)(=O)N(CC(=O)Nc1ccc2c(c1)OCCO2)c1ccc2c(c1)OCO2 do in these assays?
Rin1 Abl inh: -2.7; ABHD5 PLIN5 PPI: 0.2; Rpn11 block: 149.7*; NadD inh: 1.4; Rpn11 inh conf: -5.9; MMP-2 counter: -24.9; Thrombin FP: -4.6

How did COc1cccc(CNC(=O)C[C@@H]2C=C[C@@H](NC(=O)C3CCC3)[C@H](CO)O2)c1 do in these assays?
XiGFP reactiv: 0.1

Results for Cc1cccc(C)c1NC(=O)C(CCc1ccccc1)n1c(=O)c(-c2cc3ccccc3[nH]2)nc2ccccc21 (stereo not drawn) ?
ABHD5 PLIN5 PPI: 4.7; XiGFP reactiv: -0.2

Bioassay records (PubChem BioAssay)
